# Results published in ChEMBL document CHEMBL1141420, “Towards a new generation of potential antipsychotic agents combining D2 and 5-HT1A receptor activities” (J Med Chem, 2007).
# The source made the active and inactive calls. No cut-off for these calls is given here.
# Target: T1, 5-hydroxytryptamine receptor 1A (Rattus norvegicus, UniProt P19327)
# T1 sequence (P19327 whole entry): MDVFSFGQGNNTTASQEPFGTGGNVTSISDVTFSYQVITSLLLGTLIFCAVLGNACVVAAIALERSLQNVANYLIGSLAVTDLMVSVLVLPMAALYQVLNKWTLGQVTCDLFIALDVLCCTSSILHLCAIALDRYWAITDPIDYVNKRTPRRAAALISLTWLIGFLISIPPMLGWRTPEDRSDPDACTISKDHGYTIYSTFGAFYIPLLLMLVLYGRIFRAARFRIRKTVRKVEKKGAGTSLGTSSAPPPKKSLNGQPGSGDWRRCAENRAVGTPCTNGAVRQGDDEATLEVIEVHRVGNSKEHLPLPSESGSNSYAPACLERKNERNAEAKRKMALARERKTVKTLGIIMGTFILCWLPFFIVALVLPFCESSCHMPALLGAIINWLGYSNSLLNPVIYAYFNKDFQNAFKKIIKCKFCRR
# Experiment: Displacement of [3H]OH-DPAT from rat cortex 5HT1A receptor
# Details: not given
row,SMILES,Ki [nM]
1,CC1(C)Cc2cccc(OCCNCc3cncc(C4=CCCC4)c3)c2O1,0.955
2,CC(C)Oc1ccccc1OCCNCc1cccc(-c2cccs2)c1,46.8
3,CC(C)Oc1ccccc1OCCNCc1cccc(-c2ccsc2)c1,34.7
4,CC(C)Oc1ccccc1OCCNCc1cccc(C2=CCCCC2)c1,12.3
5,Fc1ccc(-c2cncc(CNC[C@H]3CCc4ccccc4O3)c2)cc1 [SARIZOTAN],2.24
6,O=c1[nH]c2cccc(N3CCN(Cc4cccc(-c5ccccc5)c4)CC3)c2o1 [BIFEPRUNOX],64.6
7,C1=C(c2cccc(CNCCOc3cccc4c3OCO4)c2)CCC1,20.9
8,CCC1(C)Cc2cccc(OCCNCc3cccc(C4=CCCC4)c3)c2O1 (stereo unspecified),5.5
9,CC1(C)Oc2cccc(OCCNCc3cccc(C4=CCCC4)c3)c2O1,9.55
10,CC(C)Oc1ccccc1OCCNCc1cccc(C2CC2)c1,61.7

# Target: 5-hydroxytryptamine receptor 2A (Rattus norvegicus, UniProt P14842)
# Experiment: Displacement of [3H]ketanserin from rat cortex 5HT2A receptor
# Details: not given
# Chain of 5-hydroxytryptamine receptor 2A (P14842 whole entry): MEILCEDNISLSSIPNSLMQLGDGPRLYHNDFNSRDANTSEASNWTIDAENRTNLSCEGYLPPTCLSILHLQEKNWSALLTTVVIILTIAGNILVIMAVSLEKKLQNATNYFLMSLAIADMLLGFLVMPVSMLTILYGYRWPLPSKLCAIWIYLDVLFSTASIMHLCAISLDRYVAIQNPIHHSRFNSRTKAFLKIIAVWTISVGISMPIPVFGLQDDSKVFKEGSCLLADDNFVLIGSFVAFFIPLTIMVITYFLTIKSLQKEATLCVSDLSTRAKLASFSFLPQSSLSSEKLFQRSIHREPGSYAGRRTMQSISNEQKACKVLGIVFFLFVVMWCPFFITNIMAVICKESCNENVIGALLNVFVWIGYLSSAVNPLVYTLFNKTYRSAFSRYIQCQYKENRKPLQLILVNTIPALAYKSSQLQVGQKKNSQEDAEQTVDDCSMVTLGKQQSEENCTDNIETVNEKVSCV
row,SMILES,Ki [nM]
1,CC(C)Oc1ccccc1OCCNCc1cccc(-c2cccs2)c1,562
2,CC(C)Oc1ccccc1OCCNCc1cccc(-c2ccsc2)c1,347
3,CC(C)Oc1ccccc1OCCNCc1cccc(C2=CCCCC2)c1,191
4,Fc1ccc(-c2cncc(CNC[C@H]3CCc4ccccc4O3)c2)cc1 [SARIZOTAN],2140
5,O=c1[nH]c2cccc(N3CCN(Cc4cccc(-c5ccccc5)c4)CC3)c2o1 [BIFEPRUNOX],3310
6,CC(C)Oc1ccccc1OCCNCc1cccc(C2CC2)c1,110

# Target: D(2) dopamine receptor (Rattus norvegicus, UniProt P61169)
# Experiment: Displacement of [3H]YM-09151-2 from rat striatum D2 receptor
# Details: not given
# Chain of D(2) dopamine receptor (P61169 whole entry): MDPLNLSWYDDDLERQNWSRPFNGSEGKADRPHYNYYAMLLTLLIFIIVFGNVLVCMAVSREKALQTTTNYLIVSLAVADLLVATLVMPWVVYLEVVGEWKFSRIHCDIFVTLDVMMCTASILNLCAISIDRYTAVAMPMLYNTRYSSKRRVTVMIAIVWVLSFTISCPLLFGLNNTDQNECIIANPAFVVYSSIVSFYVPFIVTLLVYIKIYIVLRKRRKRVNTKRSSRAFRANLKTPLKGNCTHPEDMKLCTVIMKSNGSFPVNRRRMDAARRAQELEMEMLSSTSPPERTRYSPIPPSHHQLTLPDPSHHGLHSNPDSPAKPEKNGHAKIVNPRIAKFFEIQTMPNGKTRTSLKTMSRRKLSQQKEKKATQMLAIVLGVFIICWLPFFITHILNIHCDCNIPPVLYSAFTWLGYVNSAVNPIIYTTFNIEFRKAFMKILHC
row,SMILES,Ki [nM]
1,CC1(C)Cc2cccc(OCCNCc3cncc(C4=CCCC4)c3)c2O1,0.275
2,CC(C)Oc1ccccc1OCCNCc1cccc(-c2cccs2)c1,0.562
3,CC(C)Oc1ccccc1OCCNCc1cccc(-c2ccsc2)c1,0.275
4,CC(C)Oc1ccccc1OCCNCc1cccc(C2=CCCCC2)c1,1.55
5,Fc1ccc(-c2cncc(CNC[C@H]3CCc4ccccc4O3)c2)cc1 [SARIZOTAN],19.1
6,O=c1[nH]c2cccc(N3CCN(Cc4cccc(-c5ccccc5)c4)CC3)c2o1 [BIFEPRUNOX],1.55
7,C1=C(c2cccc(CNCCOc3cccc4c3OCO4)c2)CCC1,2.57
8,CCC1(C)Cc2cccc(OCCNCc3cccc(C4=CCCC4)c3)c2O1 (stereo unspecified),11.5
9,CC1(C)Oc2cccc(OCCNCc3cccc(C4=CCCC4)c3)c2O1,1.23
10,CC(C)Oc1ccccc1OCCNCc1cccc(C2CC2)c1,0.603

# Target: T2, 5-hydroxytryptamine receptor 1A (Homo sapiens, UniProt P08908)
# T2 sequence (P08908 whole entry): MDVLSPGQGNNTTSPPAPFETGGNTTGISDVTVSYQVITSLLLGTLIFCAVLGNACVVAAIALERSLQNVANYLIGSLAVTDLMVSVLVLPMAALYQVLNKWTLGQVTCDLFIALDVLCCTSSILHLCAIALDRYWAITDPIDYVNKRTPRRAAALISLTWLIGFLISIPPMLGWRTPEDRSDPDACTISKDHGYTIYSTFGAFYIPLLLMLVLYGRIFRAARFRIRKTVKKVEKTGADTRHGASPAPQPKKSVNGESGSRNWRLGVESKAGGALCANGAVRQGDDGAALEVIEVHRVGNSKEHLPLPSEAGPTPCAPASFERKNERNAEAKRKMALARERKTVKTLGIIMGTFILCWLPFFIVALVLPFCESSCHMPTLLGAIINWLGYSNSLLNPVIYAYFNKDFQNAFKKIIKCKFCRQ
# Experiment: Agonist activity at human 5HT1A receptor in HeLa cells assessed as stimulation of [35S]GTP-gamma-S binding
# Format: functional, cell-based
# Details: not given
# Method in brief: (§1)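 Membranes from HeLa cells expressing human 5-HT1A, prepared by homogenisation and 40 000 g spins in Hepes/EDTA, incubated with compound 1 h at 30 °C. [35S]GTPγS added at 0.1 nM final, then 30 min at 30 °C. Filtration and scintillation counting. Six concentrations from 10^-10 to 10^-5 M, triplicate, three experiments.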
row,SMILES,EC50 [nM]
1,CC1(C)Cc2cccc(OCCNCc3cncc(C4=CCCC4)c3)c2O1,2.88
2,CC(C)Oc1ccccc1OCCNCc1cccc(-c2cccs2)c1,> 10000
3,CC(C)Oc1ccccc1OCCNCc1cccc(-c2ccsc2)c1,67.6
4,CC(C)Oc1ccccc1OCCNCc1cccc(C2=CCCCC2)c1,46.8
5,Fc1ccc(-c2cncc(CNC[C@H]3CCc4ccccc4O3)c2)cc1 [SARIZOTAN],77.6
6,O=c1[nH]c2cccc(N3CCN(Cc4cccc(-c5ccccc5)c4)CC3)c2o1 [BIFEPRUNOX],324
7,C1=C(c2cccc(CNCCOc3cccc4c3OCO4)c2)CCC1,135
8,CCC1(C)Cc2cccc(OCCNCc3cccc(C4=CCCC4)c3)c2O1 (stereo unspecified),32.4
9,CC1(C)Oc2cccc(OCCNCc3cccc(C4=CCCC4)c3)c2O1,24.5
10,CC(C)Oc1ccccc1OCCNCc1cccc(C2CC2)c1,> 10000

# Target: T3, 5-hydroxytryptamine receptor 1A (Homo sapiens) (UniProt P08908)
# T3 sequence (whole entry): T2 sequence (P08908 whole entry)
# Experiment: Agonist activity at human 5HT1A receptor in HeLa cells assessed as stimulation of [35S]GTPgammaS binding relative to serotonin
# Format: functional, cell-based
# Details: not given
# Method in brief: as §1
row,SMILES,Emax [%]
1,CC1(C)Cc2cccc(OCCNCc3cncc(C4=CCCC4)c3)c2O1,72.4
2,CC(C)Oc1ccccc1OCCNCc1cccc(-c2ccsc2)c1,47.7
3,CC(C)Oc1ccccc1OCCNCc1cccc(C2=CCCCC2)c1,69.8
4,Fc1ccc(-c2cncc(CNC[C@H]3CCc4ccccc4O3)c2)cc1 [SARIZOTAN],66.5
5,O=c1[nH]c2cccc(N3CCN(Cc4cccc(-c5ccccc5)c4)CC3)c2o1 [BIFEPRUNOX],60.8
6,C1=C(c2cccc(CNCCOc3cccc4c3OCO4)c2)CCC1,70.7
7,CCC1(C)Cc2cccc(OCCNCc3cccc(C4=CCCC4)c3)c2O1 (stereo unspecified),77.7
8,CCCN(CCC)C1CCc2cccc(O)c2C1 (stereo unspecified) [8-OH-DPAT],82
9,CC1(C)Oc2cccc(OCCNCc3cccc(C4=CCCC4)c3)c2O1,90.6

# Tested on: Rattus norvegicus
# Experiment: Normalizing effect on methylphenidate-induced behaviours in ip dosed rat after 30 min
# Format: functional
# Details: not given
# Method in brief: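 Rats given methylphenidate 40 mg/kg i.p. plus compound i.p. (10 mL/kg; doses as free base), seven per dose. Over 10 min starting 30 min after injection, locomotion, rearing, sniffing, gnawing and licking scored in 10 s observations repeated 10 times. Normalization judged against saline and methylphenidate controls.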
row,SMILES,Activity
1,CCC1(C)Cc2cccc(OCCNCc3cccc(C4=CCCC4)c3)c2O1 (stereo unspecified),Active
2,CC1(C)Oc2cccc(OCCNCc3cccc(C4=CCCC4)c3)c2O1,Active

# Same assay, conditions: 0.5 h
row,SMILES,ED50 [mg/kg]
1,CC1(C)Cc2cccc(OCCNCc3cncc(C4=CCCC4)c3)c2O1,0.29
2,O=C(CCCN1CCC(O)(c2ccc(Cl)cc2)CC1)c1ccc(F)cc1 [HALOPERIDOL],0.31
3,CCCN(CCC)C1CCc2cccc(O)c2C1 (stereo unspecified) [8-OH-DPAT],> 10

# Tested on: Rattus norvegicus
# Experiment: Induction of catalepsy in ip dosed rat after 60 min by crossed-leg position test
# Format: functional
# Details: 1 h
# Method in brief: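 Rats dosed i.p. (10 mL/kg; doses as free base), seven per dose. From 60 min, hind limbs crossed over the ipsilateral forelimbs and time held recorded, up to 30 s. Repeated at 3 and 6 min and the three trials averaged. Incidence taken as catalepsy lasting 30 s.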
row,SMILES,ED50 [mg/kg]
1,CC1(C)Cc2cccc(OCCNCc3cncc(C4=CCCC4)c3)c2O1,> 40
2,O=C(CCCN1CCC(O)(c2ccc(Cl)cc2)CC1)c1ccc(F)cc1 [HALOPERIDOL],0.3
3,CCCN(CCC)C1CCc2cccc(O)c2C1 (stereo unspecified) [8-OH-DPAT],> 10

# Tested on: Rattus norvegicus
# Experiment: Induction of lower lip retraction in ip dosed rat after 15 min
# Format: functional
# Details: 0.25 h
# Method in brief: (§2)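 Rats given compound i.p. (10 mL/kg; doses as free base), five per dose, observed individually for 10 min from 15 min post-injection. LLR scored present if uninterrupted for ≥3 s, in 10 cycles; response was ≥1 positive score. FBP scored present only if seen over the whole period.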
row,SMILES,ED50 [mg/kg]
1,CC1(C)Cc2cccc(OCCNCc3cncc(C4=CCCC4)c3)c2O1,1.8
2,CCCN(CCC)C1CCc2cccc(O)c2C1 (stereo unspecified) [8-OH-DPAT],0.09

# Tested on: Rattus norvegicus
# Experiment: Induction of flat body posture in ip dosed rat after 15 min
# Format: functional
# Details: 0.25 h
# Method in brief: as §2
row,SMILES,ED50 [mg/kg]
1,CC1(C)Cc2cccc(OCCNCc3cncc(C4=CCCC4)c3)c2O1,4.7
2,CCCN(CCC)C1CCc2cccc(O)c2C1 (stereo unspecified) [8-OH-DPAT],0.28

# Tested on: Rattus norvegicus
# Experiment: Induction of forepaw treading in rat at 40 mg/kg, ip
# Format: functional, organism-based
# Design: dose 40 mg/kg
# Details: not given
row,SMILES,Activity
1,CC1(C)Cc2cccc(OCCNCc3cncc(C4=CCCC4)c3)c2O1,inactive

# Tested on: Rattus norvegicus
# Experiment: Ratio of ED50 for LLR induction to ED50 for normalization in ip dosed rat
# Format: functional
# Details: not given
row,SMILES,Ratio ED50
1,CC1(C)Cc2cccc(OCCNCc3cncc(C4=CCCC4)c3)c2O1,6.2

# Tested on: Rattus norvegicus
# Experiment: Ratio of ED50 for catalepsy induction to ED50 for normalization in ip dosed rat
# Format: functional
# Details: not given
row,SMILES,Ratio ED50
1,CC1(C)Cc2cccc(OCCNCc3cncc(C4=CCCC4)c3)c2O1,>137

# Target: D(2) dopamine receptor (Rattus norvegicus) (UniProt P61169)
# Details: not given
# Chain of D(2) dopamine receptor (Rattus norvegicus) (P61169 whole entry): as the sequence (P61169 whole entry) above
row,SMILES,pKb
1,CC1(C)Cc2cccc(OCCNCc3cncc(C4=CCCC4)c3)c2O1,9.29
